Data set [1] concerns the target Xanthine dehydrogenase/oxidase (Bos taurus, UniProt P80457). As to the kind of experiment: Inhibition of bovine milk xanthine oxidoreductase. Summed up: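 Bovine milk XO (2 mU/mL) with 15 µM xanthine in 50 mM phosphate buffer, pH 7.4, at 25 °C, with or without compound. Uric acid formation read as absorbance rise at 292 nm. Initial rate taken from 0 to 2.5 min and used for IC50.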

Data set [2] deals with Rattus norvegicus. As to the kind of experiment: Reduction of uric acid level in rat serum at 0.3 mg/kg, po after 6 hrs by phosphotungstic acid method. The class given is functional. Also noted: scale not given: the % may be the effect or the level left. In short, it runs like this:
(§1)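 Rats dosed orally. Blood drawn from the orbital sinus 6 h post-dose, clotted 1 h at room temperature and centrifuged. Serum uric acid measured by the phosphotungstic acid method.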

A short description of data set [3]: Cmax in rat at 3 mg/kg, po. Also noted: dose 3 mg/kg, route oral. The following applies: in vivo. In kind it is ADME, organism-based. In short, it runs like this: (§2)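 Compounds given orally to rats; blood taken from the jugular vein at set times and centrifuged to plasma. Plasma aliquots were mixed with acetonitrile containing an internal standard, then centrifuged.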

A short description of data set [4]: Half life in rat at 3 mg/kg, po. On the set-up: dose 3 mg/kg, route oral. In kind it is ADME, organism-based. The following applies: in vivo. In short, it runs like this:
as §2

The next data set has as its target CYP3A4 (Homo sapiens, UniProt P08684). As to the kind of experiment: Inhibition of human CYP3A4 at 10 uM. In kind it is ADME.
A short description of data set [5]: Cmax in rat at 1 mg/kg, po. In kind it is ADME, organism-based. The following applies: in vivo. On the set-up: dose 1 mg/kg, route oral. In short, it runs like this: as §2
The target of a further data set is T1, Cytochrome P450 1A2 (Homo sapiens, UniProt P05177).
T1 sequence (P05177 whole entry): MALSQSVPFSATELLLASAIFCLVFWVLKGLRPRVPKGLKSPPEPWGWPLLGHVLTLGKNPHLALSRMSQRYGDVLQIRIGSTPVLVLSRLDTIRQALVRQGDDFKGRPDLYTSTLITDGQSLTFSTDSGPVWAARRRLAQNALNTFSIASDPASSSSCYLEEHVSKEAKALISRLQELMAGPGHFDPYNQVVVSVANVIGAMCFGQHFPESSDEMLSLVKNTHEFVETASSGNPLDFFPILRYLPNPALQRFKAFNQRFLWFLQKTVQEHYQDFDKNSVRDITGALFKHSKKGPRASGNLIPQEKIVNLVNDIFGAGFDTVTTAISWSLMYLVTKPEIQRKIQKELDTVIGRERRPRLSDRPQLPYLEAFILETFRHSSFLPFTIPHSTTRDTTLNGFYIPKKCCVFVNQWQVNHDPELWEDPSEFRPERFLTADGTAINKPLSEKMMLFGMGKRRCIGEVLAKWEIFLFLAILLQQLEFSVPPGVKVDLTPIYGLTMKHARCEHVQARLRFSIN
The data set is described as follows: Inhibition of human CYP1A2. In kind it is ADME.

For the next data set, the target named is Cytochrome P450 2C9 (Homo sapiens, UniProt P11712). As to the kind of experiment: Inhibition of human CYP2C9. In kind it is ADME.
A further data set has as its target Cytochrome P450 2C19 (Homo sapiens, UniProt P33261). As to the kind of experiment: Inhibition of human CYP2C19. The class given is ADME.
For another data set, the target named is Cytochrome P450 2D6 (Homo sapiens, UniProt P10635). The data set is described as follows: Inhibition of human CYP2D6. The class given is ADME.
Data set [6] relates to Rattus norvegicus. The data set is described as follows: Reduction of uric acid level in rat serum at 1 mg/kg, po after 6 hrs by phosphotungstic acid method. The class given is functional. On the set-up: scale not given: the % may be the effect or the level left. In short, it runs like this: as §1

SMILES strings stand for the structures.

As usually defined, the IC50 is the concentration that gives 50% inhibition. One may read the Cmax as the peak of the concentration-time curve. For orientation: half-life means the time in which the quantity being followed falls by half. What is called inhibition is the change of the read-out against control, counted positive when it falls.

Sequence of CYP3A4 (P08684 whole entry): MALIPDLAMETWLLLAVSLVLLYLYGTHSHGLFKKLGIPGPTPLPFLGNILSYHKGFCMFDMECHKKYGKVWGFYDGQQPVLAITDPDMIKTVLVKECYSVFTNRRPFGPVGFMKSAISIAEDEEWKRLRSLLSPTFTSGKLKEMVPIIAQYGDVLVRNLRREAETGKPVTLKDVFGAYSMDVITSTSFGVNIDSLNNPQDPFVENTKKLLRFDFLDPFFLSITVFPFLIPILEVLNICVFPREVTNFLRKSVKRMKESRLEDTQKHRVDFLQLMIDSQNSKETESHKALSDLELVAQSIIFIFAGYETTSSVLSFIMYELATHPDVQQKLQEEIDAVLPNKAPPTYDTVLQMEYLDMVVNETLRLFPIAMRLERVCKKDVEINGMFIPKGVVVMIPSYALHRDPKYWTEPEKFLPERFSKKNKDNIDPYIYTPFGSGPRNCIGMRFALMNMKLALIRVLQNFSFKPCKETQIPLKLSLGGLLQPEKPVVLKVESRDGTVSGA
Sequence of Xanthine dehydrogenase/oxidase (P80457 whole entry): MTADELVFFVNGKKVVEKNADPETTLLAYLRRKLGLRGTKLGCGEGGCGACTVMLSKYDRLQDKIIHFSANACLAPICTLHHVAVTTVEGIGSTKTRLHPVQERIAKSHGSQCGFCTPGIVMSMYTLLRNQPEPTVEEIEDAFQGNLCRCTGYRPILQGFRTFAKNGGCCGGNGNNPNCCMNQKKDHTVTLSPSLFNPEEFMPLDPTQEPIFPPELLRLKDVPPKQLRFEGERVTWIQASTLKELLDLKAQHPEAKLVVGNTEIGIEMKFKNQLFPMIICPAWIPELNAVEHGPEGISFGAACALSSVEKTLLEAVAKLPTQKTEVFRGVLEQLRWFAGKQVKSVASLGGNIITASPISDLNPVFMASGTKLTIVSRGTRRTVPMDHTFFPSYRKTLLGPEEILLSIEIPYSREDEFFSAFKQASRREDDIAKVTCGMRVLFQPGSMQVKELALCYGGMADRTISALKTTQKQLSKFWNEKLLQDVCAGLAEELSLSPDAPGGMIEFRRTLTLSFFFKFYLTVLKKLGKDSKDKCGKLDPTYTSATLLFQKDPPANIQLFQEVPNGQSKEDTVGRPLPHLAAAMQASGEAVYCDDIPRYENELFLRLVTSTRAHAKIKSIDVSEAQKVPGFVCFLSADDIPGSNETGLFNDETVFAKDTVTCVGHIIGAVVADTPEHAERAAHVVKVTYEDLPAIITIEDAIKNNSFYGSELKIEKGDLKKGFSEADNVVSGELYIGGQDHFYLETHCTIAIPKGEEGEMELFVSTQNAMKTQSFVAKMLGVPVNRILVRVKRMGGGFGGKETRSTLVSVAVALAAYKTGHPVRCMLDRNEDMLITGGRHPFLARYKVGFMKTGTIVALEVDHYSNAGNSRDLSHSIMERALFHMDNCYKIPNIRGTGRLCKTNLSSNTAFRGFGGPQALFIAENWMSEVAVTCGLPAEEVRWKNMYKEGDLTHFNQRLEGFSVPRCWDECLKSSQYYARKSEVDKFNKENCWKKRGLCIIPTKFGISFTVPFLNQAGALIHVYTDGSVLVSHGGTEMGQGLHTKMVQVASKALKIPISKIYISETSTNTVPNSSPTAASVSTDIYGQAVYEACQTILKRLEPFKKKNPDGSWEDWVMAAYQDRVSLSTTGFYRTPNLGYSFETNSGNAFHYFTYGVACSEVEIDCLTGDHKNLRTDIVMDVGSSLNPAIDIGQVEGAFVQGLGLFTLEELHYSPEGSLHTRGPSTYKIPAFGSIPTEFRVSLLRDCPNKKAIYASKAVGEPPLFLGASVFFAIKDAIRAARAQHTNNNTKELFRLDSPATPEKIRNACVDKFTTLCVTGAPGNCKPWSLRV
Sequence of Cytochrome P450 2C9 (P11712 whole entry): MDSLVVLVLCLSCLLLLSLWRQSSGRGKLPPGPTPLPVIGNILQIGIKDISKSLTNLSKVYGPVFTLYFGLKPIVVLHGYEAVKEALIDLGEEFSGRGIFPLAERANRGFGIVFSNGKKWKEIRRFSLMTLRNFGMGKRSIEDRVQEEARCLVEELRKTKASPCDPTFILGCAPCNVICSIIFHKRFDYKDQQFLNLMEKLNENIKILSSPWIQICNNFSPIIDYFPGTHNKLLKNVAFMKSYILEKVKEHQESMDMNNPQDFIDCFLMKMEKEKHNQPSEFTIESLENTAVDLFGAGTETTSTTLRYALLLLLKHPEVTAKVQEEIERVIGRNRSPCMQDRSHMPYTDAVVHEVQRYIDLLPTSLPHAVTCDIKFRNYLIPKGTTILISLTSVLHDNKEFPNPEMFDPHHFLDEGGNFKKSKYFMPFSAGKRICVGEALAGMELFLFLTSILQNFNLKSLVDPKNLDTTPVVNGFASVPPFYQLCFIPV
Sequence of Cytochrome P450 2D6 (P10635 whole entry): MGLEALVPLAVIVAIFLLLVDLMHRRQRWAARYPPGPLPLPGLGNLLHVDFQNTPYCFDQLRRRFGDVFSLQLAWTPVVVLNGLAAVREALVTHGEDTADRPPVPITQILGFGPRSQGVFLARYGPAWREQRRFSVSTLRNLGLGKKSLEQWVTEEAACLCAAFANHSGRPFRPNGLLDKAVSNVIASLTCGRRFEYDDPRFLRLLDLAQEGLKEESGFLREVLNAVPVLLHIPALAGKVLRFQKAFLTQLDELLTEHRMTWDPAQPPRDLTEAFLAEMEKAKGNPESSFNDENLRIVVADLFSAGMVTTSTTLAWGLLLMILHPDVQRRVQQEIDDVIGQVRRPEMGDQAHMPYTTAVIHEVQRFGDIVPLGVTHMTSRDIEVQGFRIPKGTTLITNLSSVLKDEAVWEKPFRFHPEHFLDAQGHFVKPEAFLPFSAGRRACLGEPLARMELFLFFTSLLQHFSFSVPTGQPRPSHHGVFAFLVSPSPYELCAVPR
Sequence of Cytochrome P450 2C19 (P33261 whole entry): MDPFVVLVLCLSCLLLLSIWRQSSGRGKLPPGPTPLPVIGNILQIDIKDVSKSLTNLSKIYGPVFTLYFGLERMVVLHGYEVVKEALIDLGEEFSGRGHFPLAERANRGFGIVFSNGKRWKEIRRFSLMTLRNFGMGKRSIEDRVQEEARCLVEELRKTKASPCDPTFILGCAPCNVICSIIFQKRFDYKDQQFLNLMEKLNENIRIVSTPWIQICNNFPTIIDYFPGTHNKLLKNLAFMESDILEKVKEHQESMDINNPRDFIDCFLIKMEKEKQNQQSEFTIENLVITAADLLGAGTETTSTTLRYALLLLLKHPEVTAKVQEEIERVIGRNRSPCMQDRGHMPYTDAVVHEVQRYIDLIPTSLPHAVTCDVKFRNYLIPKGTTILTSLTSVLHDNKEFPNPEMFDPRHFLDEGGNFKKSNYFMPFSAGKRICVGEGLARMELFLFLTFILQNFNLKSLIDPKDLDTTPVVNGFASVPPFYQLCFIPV

Turning to `COCOc1ccc(-c2nc(-c3ccnc(C)c3)n[nH]2)cc1C#N`, in data set [1], 24 nM corresponded to half-maximal inhibition (IC50). Also, the Activity in the data set on Rattus norvegicus [2] turned out to be 27%.
The matching figures for `CCOC(=O)c1cc(-c2nc(-c3ccnc(C)c3)n[nH]2)ccc1OCC(C)C`: 20 nM and 42.4%.
`COCCOCCOc1ccc(-c2nc(-c3ccnc(C)c3)n[nH]2)cc1C#N`: the IC50 in data set [1] is 31 nM. Besides, the Activity in the data set on Rattus norvegicus [2] turned out to be 52%. Besides, the Cmax in data set [3] is 712 ng/mL. In data set [4], this compound had a half-life of 58.2 min. In addition, the inhibition at 10 µM against CYP3A4 was -6.7%.
`CC(C)COc1ccc(-c2nc(-c3ccccn3)n[nH]2)cc1[N+](=O)[O-]`: the IC50 in data set [1] was more than 10000 nM.
In the case of `Cc1cc(-c2nc(-c3ccc(OCC(C)C)c([N+](=O)[O-])c3)n[nH]2)ccn1`, the IC50 in [1] was 10 nM. For the same compound, the Activity with Rattus norvegicus [2] is reported as 39.1%. For the same compound, in data set [5], the concentration peaked (Cmax) at 7.8 ng/mL. The inhibition at 10 µM at CYP3A4 stood at 7.7%.
Compound `COc1cc(-c2n[nH]c(-c3ccc(OCC(C)C)c([N+](=O)[O-])c3)n2)ccn1` registered an IC50 in data set [1] of more than 10000 nM. Moreover, the inhibition at 10 µM against CYP3A4 is 6.4%.
Compound `COCCOCOc1ccc(-c2nc(-c3ccnc(C)c3)n[nH]2)cc1C#N` yielded an IC50 in [1] of 24 nM. The Activity with Rattus norvegicus [2] is 40%. This compound gave a Cmax in data set [3] of 360 ng/mL. The same compound gave a half-life in data set [4] of 27 min. In addition, at CYP3A4, the inhibition at 10 µM amounted to 16.5%.
Turning to `CCCCOCCOCCOc1ccc(-c2nc(-c3ccnc(C)c3)n[nH]2)cc1C#N`, the IC50 in data set [1] turned out to be 26 nM. In addition, the Activity in the data set on Rattus norvegicus [2] amounted to 10.1%.
Regarding `Cc1cc(-c2n[nH]c(-c3ccc(OCCOCCOCCCl)c(C#N)c3)n2)ccn1`, 21 nM corresponded to half-maximal inhibition in data set [1] (IC50). In addition, the Activity with Rattus norvegicus [2] is given as 40.7%. In [3], this compound gave a Cmax of 684 ng/mL. The compound also had a half-life in data set [4] of 31.2 min.
In data set [1], `Cc1cc(-c2nnc(-c3ccc(OCC(C)C)c([N+](=O)[O-])c3)[nH]2)cc(Cl)n1` yielded a 50% inhibitory concentration (IC50) of more than 10000 nM. Further, the inhibition at 10 µM at CYP3A4 is 10.9%.
With `Cc1cc(-c2nnc(-c3ccc(OCC(=O)O)c(C#N)c3)[nH]2)ccn1`, in data set [1], the IC50 was 110 nM.
In data set [1], `Cc1cc(-c2n[nH]c(-c3ccc(OCCO)c(C#N)c3)n2)ccn1` yielded a 50% inhibitory concentration (IC50) of 40 nM. In addition, the Activity in the data set with Rattus norvegicus [2] was 10.9%.
The matching figures for `COCCOc1ccc(-c2nc(-c3ccnc(C)c3)n[nH]2)cc1C#N`: 64 nM and 36.5%.
As for `CC(C)COc1ccc(NC(=O)C(=O)O)cc1Cl`, the midpoint of inhibition in data set [1], the IC50, lay at 7300 nM.
In turn, `CC(C)COc1ccc(NC(=O)Nc2ccncc2)cc1[N+](=O)[O-]` yielded an IC50 in [1] of 15 nM. Moreover, the Activity with Rattus norvegicus [2] is -3.2%.
Take `CC(C)COc1ccc(-c2n[nH]c(-c3ccncc3)n2)cc1[N+](=O)[O-]`: 3.7 nM corresponded to half-maximal inhibition in data set [1] (IC50). For the same compound, the Activity in the data set on Rattus norvegicus [2] was 33.7%; at Cytochrome P450 1A2 it was “Active”; at Cytochrome P450 2C9, “Active”; at Cytochrome P450 2C19, “Active”; at Cytochrome P450 2D6, “Active”. Moreover, the highest level in data set [5] (Cmax) was 13.8 ng/mL. Also, the inhibition at 10 µM on CYP3A4 came to 80.9%.
The compound `Cc1cc(-c2nc(-c3ccc(OCC(C)C)c(C#N)c3)n[nH]2)ccn1` displayed a concentration for half-maximal inhibition (IC50) in data set [1] of 17 nM. In addition, in the data set on Rattus norvegicus [2], the Activity was determined as 46%. Further, the Cmax is 4.5 ng/mL in [5] and 16.7 ng/mL in data set [3]. The compound further gave a half-life in data set [4] of 22.2 min. Moreover, the inhibition at 10 µM on CYP3A4 turned out to be 16.8%.
In turn, `Cc1cc(-c2n[nH]c(-c3ccc(O)c(C#N)c3)n2)ccn1` came in with an IC50 in data set [1] of 43 nM. In addition, the Activity in the data set with Rattus norvegicus [2] was -8.2%.
For `Cc1cc(-c2nnc(-c3ccc(OCC(C)C)c(C(=O)O)c3)[nH]2)ccn1`, the IC50 in [1] is more than 10000 nM.
In turn, `CC(C)COc1ccc(-c2nc(-c3cccnc3)n[nH]2)cc1[N+](=O)[O-]` displayed an IC50 in data set [1] of 5900 nM. In addition, the inhibition at 10 µM against CYP3A4 was found to be 18.2%.
`CC(C)COc1ccc(-c2nc(-c3ccnc(Cl)c3)n[nH]2)cc1[N+](=O)[O-]`: the Activity in the data set with Rattus norvegicus [6] was found to be 40.6%. Besides, the inhibition at 10 µM against CYP3A4 was found to be 7.1%.
`Cc1cc(-c2n[nH]c(-c3ccc(OCC4COC(C)(C)O4)c(C#N)c3)n2)ccn1` (stereo not given) came in with an IC50 in [1] of 60 nM. The Activity with Rattus norvegicus [2] was determined as 27.9%.

For the origin of these results see ChEMBL document CHEMBL1139290, “Design, synthesis, and pharmacological and pharmacokinetic evaluation of 3-phenyl-5-pyridyl-1,2,4-triazole derivatives as xanthine oxidoreductase inhibitors” (Bioorg Med Chem Lett, 2009).
